The source made the active and inactive calls. No cut-off for these calls is given here. Residues, ends and D or L forms follow the SMILES beside them.
How the values were obtained:
[1] = target: T1, von Hippel-Lindau disease tumor suppressor/Receptor-interacting serine/threonine-protein kinase 1 (Homo sapiens, UniProt Q13546+P40337); test: PROTAC activity at VHL/nLucK0-fused N-terminal RIPK1 kinase domain (unknown origin) expressed in HEK293T cells assessed as induction of protein degradation measured after 24 hrs in presence of furimazine substrate by Nano-Glo luciferase based luminescence analysis; format: cell-based
Method in brief: (§1)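 HEK293T cells transiently transfected with nLuc (WT or K0)-RIPK1 kinase domain (1-324) through a 24-residue linker, expressed 24–36 h. Replated at 20,000 cells/well in Opti-MEM with 4% FBS. Treated 24 h with 1.6–1,000 nM (5-fold, 1% DMSO). Medium removed, Nano-Glo substrate 1:100 in PBS added, live-cell luminescence read. Three-parameter inhibitor fit; at least two biological batches.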
Target sequence in this assay (Q13546 whole entry, the tested form may be a part): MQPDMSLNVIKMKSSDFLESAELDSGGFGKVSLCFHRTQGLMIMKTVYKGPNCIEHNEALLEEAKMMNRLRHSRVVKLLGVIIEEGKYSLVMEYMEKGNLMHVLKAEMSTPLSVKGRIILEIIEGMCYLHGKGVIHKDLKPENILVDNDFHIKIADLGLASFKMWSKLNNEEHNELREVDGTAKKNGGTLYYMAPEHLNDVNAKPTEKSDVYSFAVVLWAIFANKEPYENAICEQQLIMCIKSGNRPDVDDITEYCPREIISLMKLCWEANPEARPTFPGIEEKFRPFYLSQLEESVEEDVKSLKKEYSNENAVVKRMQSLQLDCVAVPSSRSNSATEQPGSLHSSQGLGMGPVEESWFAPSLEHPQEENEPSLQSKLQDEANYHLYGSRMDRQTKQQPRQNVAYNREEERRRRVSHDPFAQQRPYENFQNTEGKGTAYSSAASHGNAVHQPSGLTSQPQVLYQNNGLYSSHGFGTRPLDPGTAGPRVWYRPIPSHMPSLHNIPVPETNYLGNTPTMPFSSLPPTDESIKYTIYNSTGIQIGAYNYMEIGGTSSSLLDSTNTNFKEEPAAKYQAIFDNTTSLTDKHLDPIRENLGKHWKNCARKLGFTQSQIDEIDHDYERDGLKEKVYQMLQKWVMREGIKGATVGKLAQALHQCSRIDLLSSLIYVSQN
Target sequence in this assay (P40337 whole entry, the tested form may be a part): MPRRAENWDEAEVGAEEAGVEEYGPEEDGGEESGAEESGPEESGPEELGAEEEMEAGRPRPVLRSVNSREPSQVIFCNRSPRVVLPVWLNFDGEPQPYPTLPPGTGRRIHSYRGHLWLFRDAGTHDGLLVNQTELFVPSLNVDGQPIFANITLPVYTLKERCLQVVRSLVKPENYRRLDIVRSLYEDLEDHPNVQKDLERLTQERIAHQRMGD

[2] = target: T1, von Hippel-Lindau disease tumor suppressor/Receptor-interacting serine/threonine-protein kinase 1; test: PROTAC activity at VHL/wild type nLuc-fused N-terminal RIPK1 kinase domain (unknown origin) expressed in HEK293T cells assessed as induction of protein degradation measured after 24 hrs in presence of furimazine substrate by Nano-Glo luciferase based luminescence analysis; format: cell-based; method in brief: as §1
Target sequence in this assay (Q13546 whole entry, the tested form may be a part): as the sequence (Q13546 whole entry, the tested form may be a part) above
Target sequence in this assay (P40337 whole entry, the tested form may be a part): as the sequence (P40337 whole entry, the tested form may be a part) above

Homo sapiens [3] = species on record: Homo sapiens; test: Binding affinity to His-tagged LgBiT (unknown origin) assessed as off-rate constant protein immobilized on chip surface with surface density of 3000 pg/mm2 by grating-coupled interferometry
Method in brief: (§2)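 His-LgBiT, purified in-house from E. coli BL21(DE3), captured at 50 µg/mL in PBS on a Ni-charged PCP-NTA chip. Two flow channels reached 3000 and 1000 pg/mm2. Kinetics were run in 0.01 M HEPES, 0.15 M NaCl, 0.05% P20, pH 7.4. kon and koff came from a global association-then-dissociation fit.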

Homo sapiens [4] = species on record: Homo sapiens; test: Binding affinity to His-tagged LgBiT (unknown origin) assessed as off-rate constant protein immobilized on chip surface with surface density of 1000 pg/mm2 by grating-coupled interferometry; method in brief: as §2
Homo sapiens [5] = species on record: Homo sapiens; test: Binding affinity to His-tagged LgBiT (unknown origin) assessed as on-rate constant protein immobilized on chip surface with surface density of 3000 pg/mm2 by grating-coupled interferometry; method in brief: as §2
Homo sapiens [6] = species on record: Homo sapiens; test: Binding affinity to His-tagged LgBiT (unknown origin) assessed as on-rate constant protein immobilized on chip surface with surface density of 1000 pg/mm2 by grating-coupled interferometry; method in brief: as §2
[7] = Binding affinity to His-tagged LgBiT (unknown origin) incubated for 30 mins measured after subtracting LgBiT signal in presence of PBS by Nano-Glo luciferase based luminescence analysis; parameters: species or system Homo sapiens
Method in brief: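 Incubated 30 min, then Nano-Glo substrate was added and luminescence read. The LgBiT-only (PBS) baseline was subtracted before the three-parameter agonist fit.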

[8] = target: T1, von Hippel-Lindau disease tumor suppressor/Receptor-interacting serine/threonine-protein kinase 1; test: PROTAC activity at VHL/wild type nLuc-fused N-terminal RIPK1 kinase domain (unknown origin) expressed in HEK293T cells assessed as induction of protein degradation at 1.6 to 1000 nM measured after 24 hrs by immunoblot analysis; format: cell-based; conditions: dose 1.6-1000 nM
Method in brief: (§3)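 HEK293T cells transfected with nLuc (WT or K0)-RIPK1 kinase domain, plated in 12-well plates and treated 24 h. Lysed in RIPA with protease/phosphatase inhibitors and benzonase. 20 µg protein run on SDS-PAGE and transferred to PVDF. Probed overnight at 4 °C with anti-RIPK1 (1:1000) and β-actin (1:4000), then HRP secondary and ECL.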
Target sequence in this assay (P40337 whole entry, looked up, the tested form may be a part): as the sequence (P40337 whole entry, the tested form may be a part) above
Target sequence in this assay (Q13546 whole entry, looked up, the tested form may be a part): as the sequence (Q13546 whole entry, the tested form may be a part) above

[9] = target: T1, von Hippel-Lindau disease tumor suppressor/Receptor-interacting serine/threonine-protein kinase 1; test: PROTAC activity at VHL/wild type nLuc-fused N-terminal RIPK1 kinase domain (unknown origin) expressed in HEK293T cells assessed as induction of protein degradation measured after 24 hrs in presence of furimazine substrate by Nano-Glo luciferase based luminescence analysis relative to control; format: cell-based; method in brief: as §1
Target sequence in this assay (P40337 whole entry, looked up, the tested form may be a part): as the sequence (P40337 whole entry, the tested form may be a part) above
Target sequence in this assay (Q13546 whole entry, looked up, the tested form may be a part): as the sequence (Q13546 whole entry, the tested form may be a part) above

[10] = target: T1, von Hippel-Lindau disease tumor suppressor/Receptor-interacting serine/threonine-protein kinase 1; test: PROTAC activity at VHL/nLucK0-fused N-terminal RIPK1 kinase domain (unknown origin) expressed in HEK293T cells assessed as induction of protein degradation at 1.6 to 1000 nM measured after 24 hrs by immunoblot analysis; format: cell-based; conditions: dose 1.6-1000 nM; method in brief: as §3
Target sequence in this assay (P40337 whole entry, looked up, the tested form may be a part): as the sequence (P40337 whole entry, the tested form may be a part) above
Target sequence in this assay (Q13546 whole entry, looked up, the tested form may be a part): as the sequence (Q13546 whole entry, the tested form may be a part) above

[11] = Binding affinity to His-tagged LgBiT (unknown origin) immobilized on chip surface with surface density of 1000 pg/mm2 by grating-coupled interferometry; parameters: species or system Homo sapiens; method in brief: as §2
[12] = Binding affinity to LgBiT (unknown origin) incubated for 30 mins by Nano-Glo luciferase based luminescence analysis; parameters: species or system Homo sapiens
Method in brief: (§4)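 Equilibrated 30 min at room temperature, then Nano-Glo substrate was added and luminescence read. EC50 from a three-parameter agonist fit; at least 3 technical replicates.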

[13] = Binding affinity to His-tagged LgBiT (unknown origin) immobilized on chip surface with surface density of 3000 pg/mm2 by grating-coupled interferometry; parameters: species or system Homo sapiens; method in brief: as §2
[14] = Binding affinity to His-tagged LgBiT (unknown origin) incubated for 30 mins by Nano-Glo luciferase based luminescence analysis; parameters: species or system Homo sapiens; method in brief: as §4

For Cc1ncsc1-c1ccc([C@H](C)NC(=O)[C@H]2C[C@H](O)CN2C(=O)[C@@H](NC(=O)CCCCCCCCCCC(=O)NCCCn2cc(-c3ccc4c(c3)CCN4C(=O)Cc3cccc(OC(F)(F)F)c3)c3c(N)ncnc32)C(C)(C)C)cc1, the DC50 [1] was “Not Active” and the DC50 [2] was “Not Active”.

In the case of CC[C@H](C)[C@H](NC(=O)[C@H](CCCCN)NC(=O)[C@H](CCCCN)NC(=O)[C@H](Cc1ccccc1)NC(=O)[C@H](CC(C)C)NC(=O)[C@H](CCCNC(=N)N)NC(=O)[C@H](Cc1c[nH]c2ccccc12)NC(=O)CNC(=O)[C@H](CO)NC(=O)[C@@H](N)C(C)C)C(=O)N[C@@H](CO)C(=O)O, the K (Homo sapiens [3]) is reported as 1.4 10^-3/s, the K (Homo sapiens [4]) is reported as 1.3 10^-3/s and the K (Homo sapiens [5]) is reported as 3 10^5/M/s. The K (Homo sapiens [6]) was 7.5 10^5/M/s and the EC50 [7] was 24 nM.

For Cc1ncsc1-c1ccc([C@H](C)NC(=O)[C@@H]2C[C@@H](O)CN2C(=O)[C@@H](NC(=O)CCCCCCCCCCC(=O)NCCCn2cc(-c3ccc4c(c3)CCN4C(=O)Cc3cccc(OC(F)(F)F)c3)c3c(N)ncnc32)C(C)(C)C)cc1, the Activity [8] was “Active”, the %max [9] was 91.5% and the Activity [10] was “Active”.

For CC[C@H](C)[C@H](NC(=O)[C@H](CCCNC(=N)N)NC(=O)[C@H](CCCNC(=N)N)NC(=O)[C@H](Cc1ccccc1)NC(=O)[C@H](CC(C)C)NC(=O)[C@H](CCCNC(=N)N)NC(=O)[C@H](Cc1c[nH]c2ccccc12)NC(=O)CNC(=O)[C@H](CO)NC(=O)[C@@H](N)C(C)C)C(=O)N[C@@H](CO)C(=O)O (H-VSGWRLFRRIS-OH), the Kd [11] was 0.7 nM, the K (Homo sapiens [3]) was 6.7 10^-3/s and the K (Homo sapiens [4]) was 5 10^-4/s. For the same molecule, the EC50 [12] was 6.2 nM, the K (Homo sapiens [5]) was 3.6 10^5/M/s and the Kd [13] was 1.8 nM. For the same molecule, the K (Homo sapiens [6]) was 7.7 10^5/M/s, the EC50 [14] was 8.7 nM and the EC50 [7] was 16 nM.

— ChEMBL document CHEMBL5608231, “Lysineless HiBiT and NanoLuc Tagging Systems as Alternative Tools for Monitoring Targeted Protein Degradation” (ACS Med Chem Lett, 2024)
